Experimental data as given in PMC11537069 (Structure (London, England : 1993), 2020).

Columns and labels:
HERC2ZZ = target: T1, HERC2ZZ (Homo sapiens, UniProt O95714); experiment: NMR titration; type: binding; details: 0.1 mM 15N-labeled HERC2ZZ, 20 mM Tris pH 6.8, 100 mM NaCl, 298K
T1 sequence (O95714 2702-2755): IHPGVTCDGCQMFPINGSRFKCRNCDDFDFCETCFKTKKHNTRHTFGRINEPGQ
Outline: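 Human HERC2ZZ (aa 2702-2755, plus an extra C-terminal Trp) was expressed in BL21(DE3) RIL in minimal medium with 15NH4Cl and 0.05 mM ZnCl2, induced with 0.2 mM IPTG for 20 h at 16 °C. The His8-SUMO tag was removed with Ulp1, followed by size exclusion. Sample also held 2-5 mM DTT and 10% D2O.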

HERC2ZZ D2709A = experiment: NMR titration; type: binding, human; details: 15N-labeled D2709A HERC2ZZ, 20 mM Tris pH 6.8, 100 mM NaCl, 298K; Figures 3G, 3H, S9

| Compound | CSPs in HERC2ZZ upon addition of free alanine amino acid (HERC2ZZ; 50-fold excess of alanine, Figure S5) | exchange regime of CSPs in HERC2ZZ on the NMR timescale (HERC2ZZ) | interaction with SUMO1 ligand upon D2709A substitution (NMR titration) (HERC2ZZ D2709A) |
| --- | --- | --- | --- |
| C[C@H](N)C(=O)O [alanine, reference compound] | no CSPs |  |  |
| SUMO1FL: full-length SUMO1 protein |  | intermediate exchange regime | abolished |
